Published values gathered from unrelated publications.
Lines come from different studies, so protocols differ.
TNKS2: Poly [ADP-ribose] polymerase tankyrase-2 (TNKS2, Homo sapiens, UniProt Q9H2K2)
mraY: mraY (Staphylococcus aureus, UniProt Q2FZ93)
FLT3 ITD: Receptor-type tyrosine-protein kinase FLT3 (FLT3, Homo sapiens, UniProt P36888, ITD)
TOP2A: DNA topoisomerase 2-alpha (TOP2A, Homo sapiens, UniProt P11388)

With CNC(=O)c1ccc(C(=O)Nc2ccc3c(=O)[nH]c(-c4ccc(C(C)(C)O)cc4)nc3c2)cc1 the IC50 was 30.4 nM (TNKS2; enzyme activity; inhibitor).
CCCCCCC#Cc1cncc(-c2nnc(SCc3cc([N+](=O)[O-])cc([N+](=O)[O-])c3)n2C2CCNCC2)c1 has an IC50 of ~100000 nM (mraY; enzyme activity; inhibitor).
CC(C)(O)c1ccc(-c2nc3cc(NC(=O)c4ccc(-c5ccccc5)nc4)ccc3c(=O)[nH]2)cc1 has an IC50 of 10.6 nM (TNKS2; enzyme activity; inhibitor).
The IC50 of CCCCCCC#Cc1cncc(-c2nnc(SCc3cc([N+](=O)[O-])cc([N+](=O)[O-])c3)n2CCCN)c1 is reported as 25000 nM (mraY; enzyme activity; inhibitor).
CC(C)(O)c1ccc(-c2nc3cc(NC(=O)c4cnc(Oc5ccccc5)nc4)ccc3c(=O)[nH]2)cc1 gave an IC50 of 7.96 nM (TNKS2; enzyme activity; inhibitor).
CN(C)CCNC(=O)c1ccc(-c2nc3ccc4[nH]ncc4c3c3c2CCCCC3)cc1 gave an IC50 of 287 nM (Receptor-type tyrosine-protein kinase FLT3 (FLT3, Homo sapiens, UniProt P36888, F691L); enzyme activity; inhibitor).
For Cc1cc2c(cc1C)N[C@H](c1ccccc1)[C@@H](O)C(=O)N2, the IC50 was 211 nM (Aurora kinase C (AURKC, Homo sapiens, UniProt Q9UQB9); enzyme activity; inhibitor; ELISA).
With O=C(NC1CCCCC1)c1ccc(-c2nc3ccc4[nH]ncc4c3c3c2CCCC3)cc1 the IC50 was > 1000 nM (FLT3 ITD; enzyme activity; inhibitor).
With Cc1cc(C(=O)N2CC(N3CCN(C(=O)c4nccs4)CC3)C2)ccc1-c1ccc(F)c(Cl)c1 the IC50 was 5.15 nM (Monoglyceride lipase (MGLL, Homo sapiens, UniProt Q99685); enzyme activity; inhibitor; fluorescence).
For Cc1n[nH]c2ccc3nc(-c4ccc(C(=O)NCCN(C)C)cc4)c4c(c3c12)CCCCC4, the IC50 was 34 nM (Receptor-type tyrosine-protein kinase FLT3 (FLT3, Homo sapiens, UniProt P36888, D835Y); enzyme activity; inhibitor).
For C=CCn1c(=O)c2cnc(Nc3ccc(N4CCN(C)CC4)cc3)nc2n1-c1ccc2c(n1)[C@@](O)(CC)CC2, the IC50 was > 10000 nM (Serine/threonine-protein kinase PLK1 (PLK1, Homo sapiens, UniProt P53350); target engagement in cells; BRET).
CN(C)CCNC(=O)c1ccc(-c2nc3ccc4[nH]ncc4c3c3c2CCCC3)c(F)c1 has an IC50 of 112 nM (FLT3 ITD; enzyme activity; inhibitor).
Fc1ccccc1Nc1nc(-c2ccncc2)nc2c1CNCC2 gave an IC50 of 4500 nM (TOP2A; enzyme activity; inhibitor).
CN(C)CCNC(=O)c1ccc(-c2nc3ccc4[nH]ncc4c3c3c2CCCCC3)cn1 gave an IC50 of 420 nM (FLT3 ITD; enzyme activity; inhibitor).
Fc1cccc(Nc2nc(-c3ccncc3)nc3c2CNCC3)c1 gave an IC50 of 25000 nM (TOP2A; enzyme activity; inhibitor).
